Compounds with a hit are over-represented: about 3.3% of the library has one in this group of screens.
SIAE primary: human SIAE inhibitors, primary screen, biochemical, fluorescence polarization, FP-Rh probe, 1536-well HTS; SIAE FP-Rh probe binding; Sialate O-acetylesterase (Homo sapiens), Q9HAT2; AID 1053197, 2014; 370,000 compounds, 0.69% hits; inhibition, % at 9.66 µM;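 active = inhibition above a cutoff: mean of compounds within the control limits plus 3 SD of those, cut at about 17% in these data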;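 note: 0% = plate median of compound wells and 100% = probe without SIAE protein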
Target sequence (Q9HAT2 whole entry, looked up): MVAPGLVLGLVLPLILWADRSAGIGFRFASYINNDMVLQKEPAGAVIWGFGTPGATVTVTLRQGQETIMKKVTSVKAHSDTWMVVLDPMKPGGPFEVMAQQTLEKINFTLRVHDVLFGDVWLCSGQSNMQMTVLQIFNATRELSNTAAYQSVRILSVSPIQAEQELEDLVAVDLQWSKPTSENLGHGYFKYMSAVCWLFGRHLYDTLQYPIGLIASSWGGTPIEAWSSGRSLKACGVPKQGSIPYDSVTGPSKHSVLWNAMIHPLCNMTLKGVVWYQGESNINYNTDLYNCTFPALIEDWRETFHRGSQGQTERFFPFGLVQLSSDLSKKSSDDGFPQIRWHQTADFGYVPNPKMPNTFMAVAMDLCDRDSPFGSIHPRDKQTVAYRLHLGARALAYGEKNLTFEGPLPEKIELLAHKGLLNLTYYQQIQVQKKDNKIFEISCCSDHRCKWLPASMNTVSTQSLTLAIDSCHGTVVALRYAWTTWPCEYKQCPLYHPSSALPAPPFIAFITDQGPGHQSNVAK
TCR CD3 inh: inhibitors of human TCR-CD3 interaction, primary screen, biochemical, fluorescence, TAMRA-labeled TCR probe | 360,000 compounds, 0.37% hits | T-cell receptor (TCR) | inhibition, % at 9.4 µM; in the data active = inhibition above about 19%;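 note: recombinant mutant TCR 2C K166C tagged with TAMRA read by polarization; 0% = receptor in buffer alone and 100% = receptor with positive control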
mABHD4 FP: ABHD4 inhibitors, primary screen, biochemical, fluorescence polarization, mouse. purified mABHD4, FP-Rh probe fluorescence polarization. inhibition, % at 8.92 µM. 370,000 compounds, 0.54% hits. (Lyso)-N-acylphosphatidylethanolamine lipase (Mus musculus), Q8VD66;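 active = inhibition exceeding the mean over every tested compound plus 3 SD, cut at about 30% in these data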;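 note: 0% = plate median of compound wells and 100% = S159A mutant with DMSO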
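Test system: mouse ABHD4 enzyme, wild type. Reagent: FP-Rh fluorescent activity-based probe, added after compound pre-incubation. Timing: pre-incubation 45 min, probe exposure 60 min, at 25 °C. Technique: FP readout, ex 525 nm / em 598 nm. Benchmarks: high control S159A mutant with DMSO, low control median of compound wells.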
PRMT1 FP inh: PRMT1 methyltransferase inhibitors, primary screen, biochemical, fluorescence polarization; Protein arginine N-methyltransferase 1 (Homo sapiens), Q99873; recombinant PRMT1, activity-based probe fluorescence polarization; inhibition, % at 2.79 µM; AID 652257, 2013; 370,000 compounds, 1.3% hits;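 active = inhibition above about 21% made by adding two undisclosed values, limit read from the data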
rCAG RNA binder: binders of r(CAG) RNA repeats, primary screen, biochemical, fluorescence | r(CAG) RNA repeat, TO-PRO-1 dye displacement fluorescence | inhibition, % at 3 µM | 370,000 compounds, 1.3% hits | AID 651821, 2012;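 active = inhibition above the plate cutoff, the mean of all test compounds on that plate plus 3 SD, cut at about 35% in these data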;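 note: 0% = DMSO alone and 100% = 100 µM mitoxantrone as full dye displacement; higher means more dye released from RNA so lower well fluorescence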
PRMT1 inh conf: PRMT1 methyltransferase inhibitors, confirmation, biochemical, fluorescence polarization, triplicate | shares compounds with PRMT1 FP inh | recombinant His-PRMT1, activity-based probe fluorescence polarization | inhibition, % at 2.79 µM | 3,300 compounds, 42% hits | AID 687036, 2013;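 active = mean inhibition across replicates above the hit cutoff derived for the earlier primary screen, cut at about 22% in these data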
Numbers without * were called inactive; . = not tested or not shown.

SMILES | SIAE primary | TCR CD3 inh | mABHD4 FP | PRMT1 FP inh | rCAG RNA binder | PRMT1 inh conf
Nc1ncc2c(n1)CC(c1ccco1)CC2=O (stereo unspecified) | 16 | -5 | 12 | 28* | 7 | 4
Cc1ccc(S(=O)(=O)NCCCNS(C)(=O)=O)cc1 | -3 | 2 | -5 | 2 | -1 | .
Cc1nnc(SCC(=O)Nc2sc3c(c2C(N)=O)CCC(C)C3)[nH]c1=O (stereo unspecified) | -8 | 3 | 8 | 26* | 15 | 51*
O=C1CS/C(=N\N=C\c2ccco2)N1c1ccccc1 | 10 | 10 | 19 | 6 | 14 | .
CCc1nnc(NC(=O)c2ccc(OC)cc2)s1 | -8 | 0 | 0 | 1 | -4 | .
Cc1cc(C)c(NC(=O)Nc2ccc3c(c2)OCO3)c(C)c1 | -5 | 9 | 0 | -2 | 1 | .
O=C(CNS(=O)(=O)c1ccccc1)OCC(=O)c1ccc([N+](=O)[O-])cc1 | -2 | -6 | 2 | 80* | 3 | 42*
O=C(O)CN1C(=O)C2C3CC(C2C1=O)C1C(c2ccc(Cl)cc2)c2sc(=O)[nH]c2SC31 (stereo unspecified) | 9 | -13 | 2 | 64* | 30 | 15
COCc1[nH]c(=S)c(C#N)cc1C(=O)OC | 3 | 5 | 12 | 35* | 28 | 11
CCC(=O)N1CCN(c2ccc(NC(=S)NC(=O)c3cc4ccccc4o3)cc2)CC1 | 3 | -1 | -3 | 5 | 2 | .
Cc1cccc2sc(NNC(=O)c3ccc4c(c3)OCCO4)nc12 | -2 | 6 | 20 | 28* | 7 | -3
CCCCC(=O)N1CCN(C(=O)c2ccc3c(c2)nc(C)n3C2CCCC2)CC1 | 1 | . | -5 | -5 | 2 | .
CC(C)(C)c1ccc(C(=O)Nc2cc(Cl)c(F)cc2C(=O)O)cc1 | -21 | . | -44 | 6 | . | .
COC(=O)c1ccc(N2CN=C(c3ccc(C)cc3)NC2=S)cc1 | -12 | 4 | -1 | 35* | 2 | -6
O=C(COCc1ccccc1)NC1CCCCN(Cc2ccc(Cl)cc2)C1=O (stereo unspecified) | 5 | . | 12 | 0 | 2 | .
O=C(Cc1ccccc1)NCC(=O)OCC(=O)c1ccc([N+](=O)[O-])cc1 | 2 | -1 | -4 | 76* | 3 | 67*
CC(=O)N(C(C)=O)N1C(=O)c2cccc3c(N4CCOCC4)ccc(c23)C1=O | -1 | 8 | -3 | 28* | -25 | 7
CC(OC(=O)c1cccs1)C(=O)Nc1nc(-c2ccccc2)cs1 (stereo unspecified) | -6 | 1 | -14 | 0 | 5 | .
COc1ccc2nc(NC(=S)N(C)C)sc2c1 | -8 | 5 | 0 | 28* | 7 | -1
Cc1ccc(S(=O)(=O)Oc2ccccc2/C=N/O)cc1 | 0 | 5 | -4 | -4 | -1 | .
CSc1nnc(N2C(=O)C(O)=C(C(=O)c3ccco3)C2c2ccc(F)cc2)s1 (stereo unspecified) | -3 | -22 | -6 | 43* | 9 | 11
CC1NC(=O)c2ccccc2-n2c1nc1cc(F)ccc1c2=O (stereo unspecified) | -3 | -10 | -13 | -1 | 2 | .
NC(=O)C1(N2CCCCC2)CCN(C(=S)Nc2ccc(S(N)(=O)=O)cc2)CC1 | 2 | -1 | -7 | 27* | 1 | 36*
Cc1ccc(SC(CC(=O)c2ccc(F)cc2)C(=O)O)cc1 (stereo unspecified) | 8 | 1 | -3 | 82* | 1 | 79*
O=C(CN1C(=O)S/C(=C\C=C\c2ccccc2)C1=O)Nc1cccc(O)c1 | -37 | 10 | -29 | 2 | 18 | .
SMILES | SIAE primary | TCR CD3 inh | mABHD4 FP | PRMT1 FP inh | rCAG RNA binder | PRMT1 inh conf
CCOC(=O)c1c(NC(=O)C2C3C=CC(C3)C2C(=O)O)sc2c1CC(C)(C)OC2 (stereo unspecified) | 5 | 4 | 1 | -1 | 6 | .
COC(=O)[C@]12C[C@H](CC(=O)NCCc3ccccc3OC)C(=O)N(CCc3ccc(OC)c(OC)c3)C1=C[C@H](COCc1ccccc1)O[C@@H]2C | -3 | . | -4 | -4 | 3 | .
Cc1cc(C)c(NC(=S)NCC2CCN(C(C)c3ccccc3)C2)c(C)c1 (stereo unspecified) | 7 | 6 | -5 | 42* | -6 | 72*
CSc1nnc(NC(=O)c2ccc3c(c2)OCO3)s1 | 1 | 14 | 5 | 0 | -2 | .
COc1ccc(-c2nc(-c3ccccc3)c(-c3cc([N+](=O)[O-])ccc3C)[nH]2)cc1O | 15 | 0 | -25 | 3 | 17 | .
CC(C)C(=O)N1CC[C@H]2[C@H](CCCN2Cc2ccccc2)C1 | 4 | . | -1 | 2 | 1 | .
Cc1ccc(C(CC(=O)c2ccco2)SCCO)cc1 (stereo unspecified) | -2 | -1 | -3 | 28* | 1 | 32*
Cc1ccc(-n2c(SCC(=O)Nc3ccc4c(c3)OCCO4)nnc2-c2cnccn2)cc1 | 4 | . | 5 | -4 | 2 | .
C=CCn1c(=S)[nH]c2scc(-c3ccc(C)o3)c2c1=O | 6 | 6 | -6 | 28* | 19 | 16
CC1(C)Cc2c(c(N3CCOCC3)nc3sc(C(N)=O)c(N)c23)CO1 | 4 | -11 | 0 | 37* | 6 | 7
O=C(O)CCCCCN1C(=O)/C(=C\c2cn(-c3ccccc3)nc2-c2cccs2)SC1=S | -6 | -1 | 1 | 5 | 20 | .
Cc1ccc(Nc2c(-c3ccc(C)o3)nc3cnccn23)cc1 | 10 | -9 | 9 | 58* | 5 | 10
O=c1c2ccccc2n(Cc2ccno2)n1[C@@H](Cc1ccccc1)Cn1cc(-c2ccc(-c3ccccc3)cc2)nn1 | -15 | . | -20 | -2 | 10 | .
Fc1ccccc1/C=C1\CCCC2=C1NC(=S)NC2c1ccccc1F (stereo unspecified) | 4 | 4 | -9 | 38* | 6 | 20
Cc1nn(C)c(C)c1N1C(=O)c2cccc3c(Br)ccc(c23)C1=O | 4 | 9 | 4 | 57* | 8 | 0
Cc1cc(NS(=O)(=O)c2ccc(NC(=O)Nc3ccccc3)cc2)no1 | 7 | 5 | -6 | -2 | 11 | .
Cc1c([N+](=O)[O-])c(C(=O)Sc2ccc(Br)cc2)nn1C | -1 | -8 | 2 | 50* | -1 | 75*
Cc1ccc(C)c(-c2cc(C(=O)Nc3nccs3)c3ccccc3n2)c1 | -7 | 5 | -7 | -1 | 7 | .
CC(=O)NC1C(=O)N=C(SCC(=O)NCc2ccccc2)NC1=O (stereo unspecified) | -7 | 1 | 3 | 40* | 1 | 8
Oc1ccc(/C=N/Nc2ccc(C(F)(F)F)cn2)cc1 | 6 | -13 | -7 | 0 | 5 | .
O=C1CCCN1c1ccc(N2CCCC2=O)cc1 | 1 | -4 | -8 | -2 | 1 | .
N#Cc1cccc(N=c2ssnc2Cl)c1 | 8 | -9 | -3 | 100* | 3 | 92*

High-throughput results: PubChem, The Scripps Research Institute Molecular Screening Center
